Measurements published in ChEMBL document CHEMBL1125346, “Guanidinophenyl-substituted enol lactones as selective, mechanism-based inhibitors of trypsin-like serine proteases” (J Med Chem, 1992).

Legend:
[1] = molecular target: Chymotrypsinogen A (Bos taurus) (UniProt P00766); assay: Percent activity regained after N2H4 treatment for alpha-chymotrypsin (17 nM); format: functional
[2] = molecular target: Chymotrypsinogen A (Bos taurus) (UniProt P00766); assay: Time for which maximum percent inhibition by the compound was determined against alpha-chymotrypsin (17 nM); format: functional
Outline: (§1)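 Enzyme incubated with excess lactone added from DMSO stock (final 10% DMSO); aliquots over 2 h diluted into substrate: chymotrypsin Suc-AAPF-pNA 315 µM, pH 7.2, 410 nm; t-PA Spectrozyme t-PA 0.2 mM, Tris-imidazole pH 8.4, 405 nm; HNE MeO-Suc-AAPV-pNA 150 µM, pH 7.4, 410 nm; plasmin Ts-GPK-pNA 157.4 µM, pH 7.8, 404 nm; thrombin Ts-GPR-pNA 75 µM, pH 8.0, 408 nm; trypsin Z-VGR-pNA 155 µM, pH 7.2, 404 nm. Activity given relative to a no-lactone control. Some runs used a 10-min substrate-free delay after dilution. ∞ means no recovery over 2 h.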

[3] = molecular target: Chymotrypsinogen A (Bos taurus) (UniProt P00766); assay: Time for which maximum percent inhibition persists was determined against alpha-chymotrypsin (17 nM); * =no enzyme activity was recovered over 2 h; format: functional; outline: as §1
[4] = molecular target: Chymotrypsinogen A (Bos taurus) (UniProt P00766); assay: Acylation rate constant against Chymotrypsinogen
Outline: (§2)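 Competitive substrate assay: lactone (DMSO, final 10% v/v) and chromogenic substrate combined in buffer, enzyme added, absorbance followed to steady state. Turnover-corrected semilog plot gives kobs; I0 vs I0/kobs replot (eq 6) with separately determined Km yields Ki and ka. Where no burst was seen, Ki was estimated from Km(app) replots using 15-s initial velocities. Buffers and substrates as in incubation assay.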

[5] = molecular target: Chymotrypsinogen A (Bos taurus) (UniProt P00766); assay: Substrate binding constant against Chymotrypsinogen; outline: as §2
[6] = molecular target: Chymotrypsinogen A (Bos taurus) (UniProt P00766); assay: Second order rate constant against Chymotrypsinogen; outline: as §2
[7] = molecular target: T1, Neutrophil elastase (Homo sapiens) (UniProt P08246); assay: Maximum percent inhibition persists was determined against human neutrophil elastase HNE 66 nM; outline: as §1
T1 sequence (whole entry): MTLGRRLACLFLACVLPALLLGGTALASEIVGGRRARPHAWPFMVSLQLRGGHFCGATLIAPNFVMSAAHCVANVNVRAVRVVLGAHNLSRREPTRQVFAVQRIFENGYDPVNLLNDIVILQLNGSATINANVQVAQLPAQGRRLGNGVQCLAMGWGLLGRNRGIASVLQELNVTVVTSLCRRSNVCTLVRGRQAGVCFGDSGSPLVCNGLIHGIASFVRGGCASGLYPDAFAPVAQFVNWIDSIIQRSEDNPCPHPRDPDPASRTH

[8] = molecular target: T1, Neutrophil elastase (Homo sapiens); assay: Time for which maximum percent inhibition persists was determined against human neutrophil elastase HNE(66 nM); format: functional; outline: as §1
[9] = molecular target: T1, Neutrophil elastase (Homo sapiens); assay: Time for which maximum percent inhibition by the compound was determined against human neutrophil elastase HNE(66 nM); format: functional; outline: as §1
[10] = molecular target: Plasminogen (Homo sapiens) (UniProt P00747); assay: Time to reach maximum percent inhibition by the compound was determined against plasmin(625 nM); format: functional
Chain of Plasminogen (Homo sapiens) (P00747 97-580 limits assumed): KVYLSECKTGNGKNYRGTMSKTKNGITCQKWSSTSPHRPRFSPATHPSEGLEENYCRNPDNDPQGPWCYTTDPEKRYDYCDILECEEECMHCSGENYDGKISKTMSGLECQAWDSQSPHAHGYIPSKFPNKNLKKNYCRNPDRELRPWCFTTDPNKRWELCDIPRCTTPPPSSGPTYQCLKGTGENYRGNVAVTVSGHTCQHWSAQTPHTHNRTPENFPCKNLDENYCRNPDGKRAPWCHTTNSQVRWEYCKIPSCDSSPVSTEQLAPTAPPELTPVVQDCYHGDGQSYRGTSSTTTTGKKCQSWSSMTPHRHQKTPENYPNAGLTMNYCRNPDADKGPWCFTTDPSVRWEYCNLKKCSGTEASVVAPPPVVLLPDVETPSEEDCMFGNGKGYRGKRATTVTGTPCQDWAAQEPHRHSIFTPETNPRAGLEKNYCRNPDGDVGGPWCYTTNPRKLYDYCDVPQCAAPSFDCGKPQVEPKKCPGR
Chain of Plasminogen (Homo sapiens) (P00747 581-810 limits assumed): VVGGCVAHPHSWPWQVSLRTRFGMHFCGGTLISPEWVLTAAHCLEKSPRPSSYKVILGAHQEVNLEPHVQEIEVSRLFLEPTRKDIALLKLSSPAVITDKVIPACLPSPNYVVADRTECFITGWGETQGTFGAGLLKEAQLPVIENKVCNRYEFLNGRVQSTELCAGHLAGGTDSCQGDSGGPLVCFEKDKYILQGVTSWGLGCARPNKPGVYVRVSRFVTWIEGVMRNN
Outline: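 Plasmin plus excess lactone (10% final DMSO) was sampled over 2 h into Ts-Gly-Pro-Lys-pNA (157.4 μM) in 0.05 M phosphate, pH 7.8. The slope at 404 nm, relative to an enzyme-only control, gave residual activity. Minutes needed to reach maximal inhibition were reported.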

[11] = molecular target: Plasminogen (Homo sapiens) (UniProt P00747); assay: Percent activity regained after N2H4 treatment for plasmin(625 nM); format: functional
[12] = molecular target: Plasminogen (Homo sapiens) (UniProt P00747); assay: Substrate binding constant against plasmin; outline: as §2
[13] = molecular target: Plasminogen (Homo sapiens) (UniProt P00747); assay: Second order rate constant against plasmin; outline: as §2
[14] = molecular target: Plasminogen (Homo sapiens) (UniProt P00747); assay: Time for which maximum percent inhibition persists was determined against plasmin(625 nM); * =no enzyme activity was recovered over 2 h; format: functional; outline: as §1
[15] = molecular target: Plasminogen (Homo sapiens) (UniProt P00747); assay: Maximum percent inhibition by the compound was determined against plasmin(625 nM); outline: as §1
[16] = molecular target: Plasminogen (Homo sapiens) (UniProt P00747); assay: Acylation rate constant against plasmin; outline: as §2
[17] = molecular target: Tissue-type plasminogen activator (Homo sapiens) (UniProt P00750); assay: Percent activity regained after N2H4 treatment for Tissue plasminogen activator 19.4 nM); format: functional
Chain of Tissue-type plasminogen activator (Homo sapiens) (P00750 36-562 limits assumed): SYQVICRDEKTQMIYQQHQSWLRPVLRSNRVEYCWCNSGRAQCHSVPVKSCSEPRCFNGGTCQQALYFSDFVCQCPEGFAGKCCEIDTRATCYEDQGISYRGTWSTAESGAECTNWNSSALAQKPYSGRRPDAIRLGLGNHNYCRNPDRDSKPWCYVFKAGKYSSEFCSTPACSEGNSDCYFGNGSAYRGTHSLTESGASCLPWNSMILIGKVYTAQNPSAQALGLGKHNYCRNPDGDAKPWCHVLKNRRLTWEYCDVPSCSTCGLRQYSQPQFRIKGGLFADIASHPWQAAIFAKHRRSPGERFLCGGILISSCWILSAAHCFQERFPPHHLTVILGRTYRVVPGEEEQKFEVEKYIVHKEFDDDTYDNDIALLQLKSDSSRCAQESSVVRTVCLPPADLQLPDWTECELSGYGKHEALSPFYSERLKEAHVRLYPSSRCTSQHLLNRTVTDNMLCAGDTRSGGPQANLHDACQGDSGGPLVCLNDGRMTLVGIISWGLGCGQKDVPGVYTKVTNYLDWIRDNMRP

[18] = molecular target: Tissue-type plasminogen activator (Homo sapiens) (UniProt P00750); assay: Maximum percent inhibition by the compound was determined against Tissue plasminogen activator (19.4 nM); outline: as §1
[19] = molecular target: Tissue-type plasminogen activator (Homo sapiens) (UniProt P00750); assay: Substrate binding constant against Tissue plasminogen activator; outline: as §2
[20] = molecular target: Tissue-type plasminogen activator (Homo sapiens) (UniProt P00750); assay: Time for which maximum percent inhibition persists was determined against Tissue plasminogen activator (19.4 nM); * =no enzyme activity was recovered over 2 h; format: functional; outline: as §1
[21] = molecular target: Tissue-type plasminogen activator (Homo sapiens) (UniProt P00750); assay: Time to reach maximum percent inhibition by the compound was determined against Tissue plasminogen activator (19.4 nM); format: functional
Outline: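 Tissue plasminogen activator was exposed to excess lactone (10% final DMSO). Over 2 h, aliquots were diluted into Spectrozyme t-PA (0.2 mM) in Tris-imidazole, I 0.3, pH 8.4. Hydrolysis at 405 nm gave residual activity relative to an enzyme-only control. The time (min) to reach maximal percent inhibition was recorded.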

[22] = molecular target: Prothrombin (Homo sapiens) (UniProt P00734); assay: Substrate binding constant against thrombin; outline: as §2
[23] = molecular target: Prothrombin (Homo sapiens) (UniProt P00734); assay: Second order rate constant against thrombin; outline: as §2
[24] = molecular target: Prothrombin (Homo sapiens) (UniProt P00734); assay: Time to reach maximum percent inhibition by the compound was determined against thrombin (1.93 nM); format: functional
Outline: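 Thrombin was incubated with excess lactone (DMSO, 10% final). Aliquots over 2 h were diluted into Ts-Gly-Pro-Arg-pNA (75 μM) in 0.05 M phosphate, 0.01 M EDTA, 10 g/L PEG 8000, 10 mg/L aprotinin, pH 8.0, and read at 408 nm against a no-lactone control. Time to maximal inhibition was recorded.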

[25] = molecular target: T2, Serine protease 1 (Bos taurus) (UniProt P00760); assay: Time to reach maximum percent inhibition by the compound was determined against trypsin (14.6 nM); format: functional
T2 sequence (whole entry): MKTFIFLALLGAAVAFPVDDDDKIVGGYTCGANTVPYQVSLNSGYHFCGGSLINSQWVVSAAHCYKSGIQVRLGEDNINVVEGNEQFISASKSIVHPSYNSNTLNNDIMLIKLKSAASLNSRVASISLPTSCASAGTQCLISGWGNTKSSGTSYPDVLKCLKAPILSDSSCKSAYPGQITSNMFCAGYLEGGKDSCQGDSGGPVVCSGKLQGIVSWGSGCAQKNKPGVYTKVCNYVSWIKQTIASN
Outline: (§3)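 Trypsin was incubated with excess lactone added from DMSO stock (10% final DMSO). Aliquots taken over 2 h were diluted into Z-Val-Gly-Arg-pNA (155 μM) in 0.2 M phosphate, pH 7.2, and read at 404 nm. Activity came from the absorbance slope versus a no-lactone control. Reported are minutes to maximal inhibition and minutes it persisted; ∞ means no recovery within 2 h.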

[26] = molecular target: T2, Serine protease 1 (Bos taurus); assay: Time for which maximum percent inhibition persists was determined against trypsin (14.6 nM); format: functional; outline: as §3
[27] = molecular target: Prothrombin (Homo sapiens) (UniProt P00734); assay: Maximum percent inhibition by the compound was determined against thrombin (1.93 nM); outline: as §1
[28] = molecular target: Prothrombin (Homo sapiens) (UniProt P00734); assay: Acylation rate constant against thrombin; outline: as §2
[29] = molecular target: Prothrombin (Homo sapiens) (UniProt P00734); assay: Percent activity regained after N2H4 treatment for thrombin (1.93 nM); format: functional
[30] = molecular target: T2, Serine protease 1 (Bos taurus); assay: Maximum percent inhibition by the compound was determined against trypsin (14.6 nM); outline: as §1
[31] = Ratio of initial inhibitor concentration to initial Chymotrypsinogen concentration
Outline: (§4)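 Ratio I0/E0 of lactone to enzyme in the 2-h incubation assay; lactone added from DMSO stock to buffered enzyme (final 10% DMSO).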

[32] = Ratio of initial inhibitor concentration to initial HNE concentration; outline: as §4
[33] = Ratio of initial inhibitor concentration to initial Plasmin concentration; outline: as §4
[34] = Ratio of initial inhibitor concentration to initial t-PA concentration; outline: as §4
[35] = Ratio of initial inhibitor concentration to initial thrombin concentration; outline: as §4
[36] = Ratio of initial inhibitor concentration to initial trypsin concentration; outline: as §4
[37] = Ratio of initial inhibitor concentration to initial urokinase concentration; outline: as §4
[38] = molecular target: Chymotrypsinogen A (Bos taurus) (UniProt P00766); assay: Maximum percent inhibition persists was determined against Chymotrypsinogen (17 nM); outline: as §1
[39] = molecular target: T3, Urokinase-type plasminogen activator (Homo sapiens, UniProt P00749); assay: Percent activity regained after N2H4 treatment for Urokinase-type plasminogen activator (300 nM); format: functional
[40] = molecular target: Prothrombin (Homo sapiens) (UniProt P00734); assay: Time for which maximum percent inhibition persists was determined against thrombin (1.93 nM); * =no enzyme activity was recovered over 2 h; format: functional; outline: as §1
[41] = molecular target: T3, Urokinase-type plasminogen activator
[42] = molecular target: T3, Urokinase-type plasminogen activator; remark: listed apart in the source
[43] = molecular target: T3, Urokinase-type plasminogen activator; assay: Acylation rate constant against urokinase

For `N=C(N)Nc1ccc(C2CC/C(=C\I)OC2=O)cc1` (stereo not drawn), the Activity [1] was 32%, the TIME [2] was 0.25 h and the TIME [3] was “No enzyme activity”. The Ka [4] was 7.22 min⁻¹, the Ks [5] was 2.4 µM and the Rate [6] was 3 ka/Ks. It also gave an inhibition [7] of 38%, a TIME [8] of 1.5 h and a TIME [9] of 0.5 h. For the same compound, the TIME [10] was 0 h, the Activity [11] was 14% and the Ks [12] was 0.03 µM. The Rate [13] was 453 ka/Ks, the TIME [14] was “No enzyme activity” and the inhibition [15] was 95%. For the same compound, the Ka [16] was 13.6 min⁻¹, the Activity [17] was 0% and the inhibition [18] was 48%. The Ks [19] was 0.67 µM, the TIME [20] was “No enzyme activity” and the TIME [21] was 0.25 h. For the same compound, the Ks [22] was 0.93 µM, the Rate [23] was 14 ka/Ks and the TIME [24] was 0 h. It also gave a TIME [25] of 0 h, a TIME [26] of 0 h and an inhibition [27] of 93%. The Ka [28] was 12.9 min⁻¹, the Activity [29] was 85% and the inhibition [30] was 80%. For the same compound, the Ratio [31] was 118 Io/Eo, the Ratio [32] was 36 Io/Eo and the Ratio [33] was 16 Io/Eo. For the same compound, the Ratio [34] was 100 Io/Eo, the Ratio [35] was 518 Io/Eo and the Ratio [36] was 86 Io/Eo. The Ratio [37] was 50 Io/Eo, the inhibition [38] was 78% and the Activity [39] was 0%. For the same compound, the TIME [40] was “No enzyme activity”, the Ks [41] was 0.16 µM and the Rate [42] was 117 ka/Ks. For the same compound, the Ka [43] was 18.6 min⁻¹.
